Source: ChEMBL document CHEMBL4689842, “EUbOPEN Chemogenomics Library wave 1” (2021)

Test system: Fibroblast
Test: Multiplex assay against human fibroblast
Assay type: toxicity, cell-based
Method in brief: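 Cells stained live at seeding with Hoechst33342, BioTracker Green Microtubule Cytoskeleton Dye, MitoTracker Red and Annexin V Alexa Fluor 680 were imaged on a CQ1 microscope at 37°C and 5% CO2 after compound addition. Their classification by CellPathfinder machine-learning gating ran from Hoechst high-intensity objects versus normal cells, to healthy, pyknosed or fragmented nuclei among normal cells, to mitotic or apoptotic among pyknosed cells. Tubulin, mitochondrial-mass and membrane-permeability phenotypes are per cents of healthy-nucleus cells.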

[1] = 12 h, 1 µM, compound concentration 1 uM, replicate 1
[2] = 12 h, 1 µM, compound concentration 1 uM, replicate 2
[3] = 12 h, 10 µM, compound concentration 10 uM, replicate 1
[4] = 12 h, 10 µM, compound concentration 10 uM, replicate 2
[5] = 24 h, 1 µM, compound concentration 1 uM, replicate 1
[6] = 24 h, 1 µM, compound concentration 1 uM, replicate 2
[7] = 24 h, 10 µM, compound concentration 10 uM, replicate 1
[8] = 24 h, 10 µM, compound concentration 10 uM, replicate 2
[9] = 48 h, 1 µM, compound concentration 1 uM, replicate 1
[10] = 48 h, 1 µM, compound concentration 1 uM, replicate 2
[11] = 48 h, 10 µM, compound concentration 10 uM, replicate 1
[12] = 48 h, 10 µM, compound concentration 10 uM, replicate 2

SMILES: CC(/C=C1\SC(=S)N(CCCC(=O)Nc2ccc(C(=O)O)c(O)c2)C1=O)=C\c1ccccc1
- Population Apoptotic (%) [1]: 59%
- Population Fragmented Nuclei (%) [1]: 22%
- Population Healthy Nuclei (%) [1]: 47%
- Population Hoechst High Intensity Objects (%) [1]: 11%
- Population Membrane Permeable-Phenotype (%) [1]: 31%
- Population Mitochondria Different-Phenotype (%) [1]: 4%
- Population Mitotic Cells (%) [1]: 40%
- Population Normal (%) [1]: 88%
- Population Pyknosed Nuclei (%) [1]: 29%
- Population Tubulin-Different-Phenotype (%) [1]: 38%
- Total Cell Count [1]: 167
- Population Apoptotic (%) [2]: 33%
- Population Fragmented Nuclei (%) [2]: 10%
- Population Healthy Nuclei (%) [2]: 81%
- Population Hoechst High Intensity Objects (%) [2]: 6%
- Population Membrane Permeable-Phenotype (%) [2]: 7%
- Population Mitochondria Different-Phenotype (%) [2]: 7%
- Population Mitotic Cells (%) [2]: 66%
- Population Normal (%) [2]: 93%
- Population Pyknosed Nuclei (%) [2]: 7%
- Population Tubulin-Different-Phenotype (%) [2]: 7%
- Total Cell Count [2]: 65
- Population Apoptotic (%) [3]: 62%
- Population Fragmented Nuclei (%) [3]: 32%
- Population Healthy Nuclei (%) [3]: 48%
- Population Hoechst High Intensity Objects (%) [3]: 61%
- Population Membrane Permeable-Phenotype (%) [3]: 40%
- Population Mitochondria Different-Phenotype (%) [3]: 9%
- Population Mitotic Cells (%) [3]: 37%
- Population Normal (%) [3]: 38%
- Population Pyknosed Nuclei (%) [3]: 18%
- Population Tubulin-Different-Phenotype (%) [3]: 54%
- Total Cell Count [3]: 331
- Population Apoptotic (%) [4]: 44%
- Population Fragmented Nuclei (%) [4]: 17%
- Population Healthy Nuclei (%) [4]: 72%
- Population Hoechst High Intensity Objects (%) [4]: 7%
- Population Membrane Permeable-Phenotype (%) [4]: 6%
- Population Mitochondria Different-Phenotype (%) [4]: 6%
- Population Mitotic Cells (%) [4]: 55%
- Population Normal (%) [4]: 92%
- Population Pyknosed Nuclei (%) [4]: 10%
- Population Tubulin-Different-Phenotype (%) [4]: 9%
- Total Cell Count [4]: 88
- Population Apoptotic (%) [5]: 54%
- Population Fragmented Nuclei (%) [5]: 23%
- Population Healthy Nuclei (%) [5]: 50%
- Population Hoechst High Intensity Objects (%) [5]: 7%
- Population Membrane Permeable-Phenotype (%) [5]: 29%
- Population Mitochondria Different-Phenotype (%) [5]: 1%
- Population Mitotic Cells (%) [5]: 45%
- Population Normal (%) [5]: 92%
- Population Pyknosed Nuclei (%) [5]: 25%
- Population Tubulin-Different-Phenotype (%) [5]: 37%
- Total Cell Count [5]: 155
- Population Fragmented Nuclei (%) [6]: 12%
- Population Healthy Nuclei (%) [6]: 76%
- Population Hoechst High Intensity Objects (%) [6]: 6%
- Population Membrane Permeable-Phenotype (%) [6]: 4%
- Population Mitochondria Different-Phenotype (%) [6]: 10%
- Population Normal (%) [6]: 93%
- Population Pyknosed Nuclei (%) [6]: 10%
- Population Tubulin-Different-Phenotype (%) [6]: 12%
- Total Cell Count [6]: 64
- Population Apoptotic (%) [7]: 53%
- Population Fragmented Nuclei (%) [7]: 32%
- Population Healthy Nuclei (%) [7]: 45%
- Population Hoechst High Intensity Objects (%) [7]: 57%
- Population Membrane Permeable-Phenotype (%) [7]: 44%
- Population Mitochondria Different-Phenotype (%) [7]: 6%
- Population Mitotic Cells (%) [7]: 46%
- Population Normal (%) [7]: 42%
- Population Pyknosed Nuclei (%) [7]: 22%
- Population Tubulin-Different-Phenotype (%) [7]: 44%
- Total Cell Count [7]: 326
- Population Apoptotic (%) [8]: 44%
- Population Fragmented Nuclei (%) [8]: 9%
- Population Healthy Nuclei (%) [8]: 83%
- Population Hoechst High Intensity Objects (%) [8]: 4%
- Population Membrane Permeable-Phenotype (%) [8]: 5%
- Population Mitochondria Different-Phenotype (%) [8]: 14%
- Population Mitotic Cells (%) [8]: 55%
- Population Normal (%) [8]: 95%
- Population Pyknosed Nuclei (%) [8]: 7%
- Population Tubulin-Different-Phenotype (%) [8]: 14%
- Total Cell Count [8]: 115
- Population Apoptotic (%) [9]: 62%
- Population Fragmented Nuclei (%) [9]: 34%
- Population Healthy Nuclei (%) [9]: 52%
- Population Hoechst High Intensity Objects (%) [9]: 14%
- Population Membrane Permeable-Phenotype (%) [9]: 30%
- Population Mitochondria Different-Phenotype (%) [9]: 3%
- Population Mitotic Cells (%) [9]: 37%
- Population Normal (%) [9]: 85%
- Population Pyknosed Nuclei (%) [9]: 12%
- Population Tubulin-Different-Phenotype (%) [9]: 33%
- Total Cell Count [9]: 146
- Population Apoptotic (%) [10]: 100%
- Population Fragmented Nuclei (%) [10]: 15%
- Population Healthy Nuclei (%) [10]: 81%
- Population Hoechst High Intensity Objects (%) [10]: 12%
- Population Membrane Permeable-Phenotype (%) [10]: 18%
- Population Mitochondria Different-Phenotype (%) [10]: 1%
- Population Mitotic Cells (%) [10]: 0%
- Population Normal (%) [10]: 87%
- Population Pyknosed Nuclei (%) [10]: 2%
- Population Tubulin-Different-Phenotype (%) [10]: 35%
- Total Cell Count [10]: 127
- Population Apoptotic (%) [11]: 69%
- Population Fragmented Nuclei (%) [11]: 49%
- Population Healthy Nuclei (%) [11]: 40%
- Population Hoechst High Intensity Objects (%) [11]: 55%
- Population Membrane Permeable-Phenotype (%) [11]: 37%
- Population Mitochondria Different-Phenotype (%) [11]: 13%
- Population Mitotic Cells (%) [11]: 30%
- Population Normal (%) [11]: 44%
- Population Pyknosed Nuclei (%) [11]: 9%
- Population Tubulin-Different-Phenotype (%) [11]: 54%
- Total Cell Count [11]: 297
- Population Apoptotic (%) [12]: 33%
- Population Fragmented Nuclei (%) [12]: 23%
- Population Healthy Nuclei (%) [12]: 72%
- Population Hoechst High Intensity Objects (%) [12]: 12%
- Population Membrane Permeable-Phenotype (%) [12]: 14%
- Population Mitochondria Different-Phenotype (%) [12]: 4%
- Population Mitotic Cells (%) [12]: 66%
- Population Normal (%) [12]: 87%
- Population Pyknosed Nuclei (%) [12]: 4%
- Population Tubulin-Different-Phenotype (%) [12]: 38%
- Total Cell Count [12]: 74
